Tested on: HEK293T RORa/G6PC promoter luciferase, 20 h
Assay: RORa-driven G6PC promoter inhibitors, potency, late-stage follow-up, counter-screen for RORA inverse agonist project, cell-based, luminescence, dose response (AID 463172)
Procedure, shortened: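 Test system: HEK293T cells with RORa, SRC-2 and G6PC-luciferase reporter / Dosing: 10-point dilution series, highest nominal dose 10 µM / Incubation: 20 h compound exposure after 24 h bulk transfection / Signal: luciferase luminescence / Controls: DMSO vehicle-treated cells as normalization reference / Repeats: eight replicates per concentration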

## O=S(=O)(Nc1ccc(C(O)(C(F)(F)F)C(F)(F)F)cc1)c1cccs1
  IC50: 1400 nM

— PubChem BioAssay AID463172 (The Scripps Research Institute Molecular Screening Center, 2010)
